Assay [1] relates to Aorta. In words: Vasorelaxant activity in Sprague-Dawley rat aorta assessed as inhibition of phenylephrine-induced contraction after 15 to 20 mins. Type of assay: functional, tissue-based. The procedure, abridged: (§1)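 Aortic rings from male Sprague-Dawley rats (4–6 months, ~250 g), equilibrated at least 1 h, then precontracted isometrically with PE (1 µM). Once contraction stabilized (~20 min), compounds were added cumulatively at 15–20 min intervals, up to 300 µM. Vehicle-treated control tissues were run in parallel. Relaxation is expressed as % of PE contraction (Emax), n = 4. EC50 was taken as 50% of maximum relaxation, from nonlinear regression of concentration-response curves.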

The subject of assay [2] is Aorta. In words: Vasorelaxant activity in Sprague-Dawley rat aorta assessed as inhibition of phenylephrine-induced contraction after 15 to 20 mins relative to phenylephrine. In kind it is functional. The procedure, abridged:
as §1

The record followed here is ChEMBL document CHEMBL1140852, “Synthesis, biological evaluation and quantitative structure-activities relationship of flavonoids as vasorelaxant agents” (Bioorg Med Chem, 2009).

What is called Emax is the maximal effect, on the per cent scale that the assay sets.

Regarding `C=CCc1c(O)cc(O)c2c1OC(c1cccc(O)c1)CC2=O` (racemic), the EC50 in assay [1] was 37 µM; in assay [1] (read-out: pEC50 (converted)), 36.3 µM. Moreover, in assay [2], the Emax was found to be 97.8%.
Turning to `O=c1c(O)c(-c2ccc(O)c(O)c2)oc2cc(O)cc(O)c12` [QUERCETIN], the EC50 in assay [1] (read-out: pEC50 (converted)) is 245 µM. Moreover, the Emax in assay [2] is 91.3%.
For `C=CCc1cc(O)cc2c1OC(c1cccc(O)c1)CC2=O` (racemic), the EC50 in assay [1] and in assay [1] (read-out: pEC50 (converted)) was 10.2 µM throughout. For the same compound, in assay [2], the Emax was 90.2%.
Take `C=CCc1cc(O)cc2c1OC(c1ccc(Cl)cc1)CC2=O` (racemic): the EC50 in assay [1] is 4.6 µM; in assay [1] (read-out: pEC50 (converted)), 4.68 µM. Further, the Emax in assay [2] worked out at 95.1%.
Consider `O=C1CC(c2cccc(Br)c2)Oc2ccc(O)cc21` (racemic), for which the EC50 in assay [1] was 38.5 µM; in assay [1] (read-out: pEC50 (converted)), 38 µM. The Emax in assay [2] amounted to 91.8%.
On to `O=c1cc(-c2cccc(Br)c2)oc2cc(O)cc(O)c12`, for which the EC50 in assay [1] was 36.8 µM; in assay [1] (read-out: pEC50 (converted)), 36.3 µM. Further, in assay [2], the Emax was 84.3%.
The matching figures for `C=CCc1c(O)ccc2c1OC(c1ccc3c(c1)OCO3)CC2=O` (racemic): 9.4 µM, 9.33 µM and 96.6%.
Consider `O=C1/C(=C/c2cccc(Br)c2)Oc2cc(O)cc(O)c21`, for which the Emax in assay [2] stood at 59.2%.
Still for that read-out and setting: in the case of `C=CCc1cc(O)cc(C(=O)/C=C/c2ccc(O)cc2)c1O` it was 59.8%.
Consider `O=C1CC(c2cccc(Br)c2)Oc2cc(O)cc(O)c21` (racemic), for which the EC50 in assay [1] was 42.4 µM; in assay [1] (read-out: pEC50 (converted)), 43.7 µM. Further, in assay [2], the Emax stood at 93.5%.
With `O=C1/C(=C/c2ccc3c(c2)OCO3)Oc2cc(O)cc(O)c21`, the EC50 in assay [1] was 220 µM; in assay [1] (read-out: pEC50 (converted)) it was 224 µM. The Emax in assay [2] came to 58.4%.
As for `O=C1CC(c2ccc3c(c2)OCO3)Oc2cc(O)cc(O)c21` (racemic), the figures for the EC50 in assay [1] and in assay [1] (read-out: pEC50 (converted)) were 20.1 µM and 20 µM, respectively. In addition, the Emax in assay [2] amounted to 97.2%.
For the compound `C=CCc1c(O)ccc2c1OC(c1ccc(Cl)cc1)CC2=O` (racemic), the EC50 in assay [1] was 142 µM; in assay [1] (read-out: pEC50 (converted)) it was 145 µM. Moreover, the Emax in assay [2] worked out at 70.8%.
With `C=CCc1c(O)ccc(C(=O)/C=C/c2ccc3c(c2)OCO3)c1O`, the Emax in assay [2] turned out to be 71.8%.
Turning to `C=CCc1c(O)cc(O)c2c1OC(c1ccc(OC)cc1)CC2=O` (racemic), the Emax in assay [2] amounted to 81%.
`C=CCc1c(O)ccc2c1OC(c1ccc(O)c(OC)c1)CC2=O` (racemic): the maximal response (Emax) in assay [2] was 85%.
On to `C=CCc1cc(O)cc2c1OC(c1ccc(O)cc1)CC2=O` (racemic), for which the values for the EC50 in assay [1] and in assay [1] (read-out: pEC50 (converted)) were 34.5 µM and 33.9 µM, respectively. Also, the Emax in assay [2] came out at 95.3%.
Turning to `O=C(/C=C/c1ccc2c(c1)OCO2)c1c(O)cc(O)cc1O`, the EC50 in assay [1] was 22.5 µM; in assay [1] (read-out: pEC50 (converted)) it was 22.4 µM. Also, the Emax in assay [2] was 104%.
Regarding `C=CCc1cc(O)cc2c(=O)cc(-c3ccc(O)cc3)oc12`, the EC50 in assay [1] and in assay [1] (read-out: pEC50 (converted)) was 51.3 µM throughout. Moreover, the Emax in assay [2] was 67.3%.
For `C=CCc1c(O)cc(O)c(C(=O)/C=C/c2ccc(O)cc2)c1O`, the EC50 in assay [1] and in assay [1] (read-out: pEC50 (converted)) was 24 µM throughout. Further, in assay [2], the maximal response (Emax) was 108%.
`C=CCc1c(O)ccc2c1OC(c1ccc(O)cc1)CC2=O` (racemic): the EC50 in assay [1] and in assay [1] (read-out: pEC50 (converted)) was 26.9 µM in each case. Besides, the maximal effect (Emax) in assay [2] is 87.2%.
In the case of `C=CCc1c(O)ccc(C(=O)/C=C/c2ccc(O)cc2)c1O`, the EC50 in assay [1] and in assay [1] (read-out: pEC50 (converted)) was 89.1 µM each time. Also, the Emax in assay [2] is 73.4%.
With `C=CCc1c(O)cc(O)c2c1OC(c1ccc(O)cc1)CC2=O` (racemic), the EC50 in assay [1] was 32.1 µM; in assay [1] (read-out: pEC50 (converted)), 32.4 µM. Further, the maximum response (Emax) in assay [2] came out at 98.6%.
In the case of `C=CCc1c(O)cc(O)c2c1OC(c1cccc(Br)c1)CC2=O` (racemic), the Emax in assay [2] came out at 78.8%.
The same measure, in the same setting: in the case of `C=CCc1c(O)cc(O)c2c1OC(c1cccc(Cl)c1)CC2=O` (racemic) it was 76.7%.
In the case of `O=c1cc(-c2ccc3c(c2)OCO3)oc2cc(O)ccc12`, the EC50 in assay [1] was 81.7 µM; in assay [1] (read-out: pEC50 (converted)) it was 81.3 µM. For the same compound, in assay [2], the Emax was 82.1%.
Turning to `C=CCc1c(O)cc(O)c2c1OC(c1ccc(Cl)cc1)CC2=O` (racemic), the Emax in assay [2] is 77.6%.
Turning to `O=C(/C=C/c1cccc(Br)c1)c1c(O)cc(O)cc1O`, the EC50 in assay [1] (read-out: pEC50 (converted)) was 21.4 µM. For the same compound, in assay [2], the Emax is 99.8%.
